Laboratory results as given in ChEMBL document CHEMBL4765355, “Synthesis of adenine dinucleosides SAM analogs as specific inhibitors of SARS-CoV nsp14 RNA cap guanine-N7-methyltransferase” (Eur J Med Chem, 2020).
The source made the active and inactive calls. The rule behind the calls is not given here.

Tests used:
[1] = tested on: Severe acute respiratory syndrome-related coronavirus; experiment: Inhibition of N7-MTase activity of N-terminal His6-tagged SARS-CoV nsp14 expressed in Escherichia coli using GpppAC4 and [3H]SAM as substrate at 50 uM preincubated with enzyme followed by substrate addition and measured after 30 mins by filter binding assay
Procedure, shortened: (§1)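 Filter binding assay in 40 mM Tris-HCl pH 8.0, 1 mM DTT, 1 mM MgCl2, 2 µM SAM, 0.1 µM 3H-SAM and 0.7 µM GpppAC4 RNA. Enzyme is nsp14 (50 nM), hRNMT (50 nM) or vaccinia D1–D12 (41 U). Compound is at 50 µM with 5% final DMSO. Reactions run 30 min at 30 °C, are stopped by ice-cold water dilution, and 3H on DEAE filters is counted. Percent inhibition is relative to a 5% DMSO control, mean of three experiments.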

Orthopoxvirus vaccinia [2] = experiment: Inhibition of N7-MTase activity of Vaccinia virus mRNA capping enzyme D1/D12 complex using GpppAC4 and [3H]SAM as substrate at 50 uM preincubated with enzyme followed by substrate addition and measured after 30 mins by filter binding assay; procedure, shortened: as §1
[3] = molecular target: RNA-N7 MTase (mRNA cap guanine-N(7) methyltransferase) (Homo sapiens, UniProt O43148); experiment: Inhibition of N-terminal His6-tagged human RNA-N7 MTase expressed in Escherichia coli using GpppAC4 and [3H]SAM as substrate at 50 uM preincubated with enzyme followed by substrate addition and measured after 30 mins by filter binding assay; conditions: probe GpppAC4 and [3H]SAM; procedure, shortened: as §1
[4] = tested on: Severe acute respiratory syndrome-related coronavirus; experiment: Inhibition of 2'-O-MTase activity of SARS-CoV nsp10/16 complex at 200 uM
Zika virus = experiment: Inhibition of 2'-O-methyltransferase in Zika virus at 200 uM
West Nile virus = experiment: Inhibition of 2'-O-methyltransferase in West-Nile virus at 200 uM
Dengue virus = experiment: Inhibition of 2'-O-methyltransferase in Dengue virus at 200 uM
Orthopoxvirus vaccinia [5] = experiment: Inhibition of 2'-O-methyltransferase activity of Vaccinia virus VP39 at 200 uM
[6] = Inhibition of N7-MTase activity of N-terminal His6-tagged SARS-CoV nsp14 expressed in Escherichia coli using GpppAC4 and [3H]SAM as substrate preincubated with enzyme followed by substrate addition and measured after 30 mins by filter binding assay; set-up: species or system Severe acute respiratory syndrome-related coronavirus
Procedure, shortened: (§2)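 Dose-response filter binding assay with nsp14 or hRNMT (each 50 nM) pre-incubated with increasing compound concentrations (5% final DMSO). Then 0.7 µM GpppAC4, 2 µM SAM and 0.1 µM 3H-SAM are added in Tris pH 8.0/DTT/MgCl2, 30 min at 30 °C. IC50 is taken from a Hill slope fit, mean of three independent experiments.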

[7] = molecular target: mRNA cap guanine-N(7) methyltransferase (Homo sapiens, UniProt O43148); experiment: Inhibition of N-terminal His6-tagged human RNA-N7 MTase expressed in Escherichia coli using GpppAC4 and [3H]SAM as substrate preincubated with enzyme followed by substrate addition and measured after 30 mins by filter binding assay; procedure, shortened: as §2
[8] = tested on: Severe acute respiratory syndrome-related coronavirus; experiment: Binding affinity to SARS-CoV nsp14 assessed as increase in melting temperature at 1 mM at pH 7.5 by differential scanning fluorimetry
Procedure, shortened: (§3)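 Purified SARS-CoV nsp14 (5 µM) in 20 mM HEPES pH 7.5, 150 mM NaCl and 1X SYPRO orange, with 1 mM compound (DMSO stock; SAM and sinefungin from water). Protein is mixed with compound before dye is added. Fluorescence is read from 20 to 95 °C at 0.2 °C/min. Tm comes from curve fitting, and ΔTm is taken against a 5% DMSO control.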

[9] = tested on: Severe acute respiratory syndrome-related coronavirus; experiment: Binding affinity to SARS-CoV nsp14 assessed as melting temperature at 1 mM at pH 7.5 by differential scanning fluorimetry; procedure, shortened: as §3

Sequence of RNA-N7 MTase (mRNA cap guanine-N(7) methyltransferase) (O43148 whole entry): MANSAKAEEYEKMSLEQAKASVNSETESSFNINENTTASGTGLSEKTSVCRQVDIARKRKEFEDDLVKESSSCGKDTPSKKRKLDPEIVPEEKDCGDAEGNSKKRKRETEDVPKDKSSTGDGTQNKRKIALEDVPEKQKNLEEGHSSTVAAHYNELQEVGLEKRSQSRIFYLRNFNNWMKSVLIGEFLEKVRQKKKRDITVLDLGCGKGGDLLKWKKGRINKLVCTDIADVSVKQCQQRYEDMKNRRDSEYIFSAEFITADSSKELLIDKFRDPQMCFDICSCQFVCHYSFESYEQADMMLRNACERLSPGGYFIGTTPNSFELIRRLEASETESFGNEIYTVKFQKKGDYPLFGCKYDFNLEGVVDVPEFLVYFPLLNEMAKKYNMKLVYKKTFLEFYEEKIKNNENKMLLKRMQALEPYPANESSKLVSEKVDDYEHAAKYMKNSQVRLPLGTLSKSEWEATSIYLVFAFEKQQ
Sequence of mRNA cap guanine-N(7) methyltransferase (O43148 whole entry): as above

Row | SMILES | inhibition [1] | inhibition (Orthopoxvirus vaccinia [2]) | inhibition at 0.5 h, 50 µM [3] [%] | inhibition [4] | inhibition (Zika virus) | inhibition (West Nile virus) | inhibition (Dengue virus) | inhibition (Orthopoxvirus vaccinia [5]) | IC50 [6] [µM] | IC50 [7] [µM] | ΔTm [8] [°C] | Tm [9] [°C]
1 | COC(=O)CCCN(CCO[C@@H]1[C@H](O)[C@@H](CO)O[C@H]1n1cnc2c(N)ncnc21)C[C@H]1O[C@@H](n2cnc3c(N)ncnc32)[C@H](O)[C@@H]1O | inactive | 69.2% | 32.8 | inactive | inactive | inactive | inactive | inactive | – | – | – | –
2 | Nc1ncnc2c1ncn2[C@@H]1O[C@H](CN(CCO[C@@H]2[C@H](O)[C@@H](CO)O[C@H]2n2cnc3c(N)ncnc32)CC[C@H](N)C(=O)O)[C@@H](O)[C@H]1O | 72% | 85.8% | 77.4 | inactive | inactive | inactive | inactive | inactive | 40.6 | 10.9 | – | –
3 | COC(=O)[C@@H](N)CCN(CCO[C@@H]1[C@H](O)[C@@H](CO)O[C@H]1n1cnc2c(N)ncnc21)C[C@H]1O[C@@H](n2cnc3c(N)ncnc32)[C@H](O)[C@@H]1O | 30.6% | 32.1% | 33.2 | inactive | inactive | inactive | inactive | inactive | – | – | – | –
4 | NC(=O)[C@@H](N)CCN(CCO[C@@H]1[C@H](O)[C@@H](CO)O[C@H]1n1cnc2c(N)ncnc21)C[C@H]1O[C@@H](n2cnc3c(N)ncnc32)[C@H](O)[C@@H]1O | 13.1% | 53.2% | 12.2 | inactive | inactive | inactive | inactive | inactive | – | – | – | –
5 | CCCCN(CCO[C@@H]1[C@H](O)[C@@H](CO)O[C@H]1n1cnc2c(N)ncnc21)C[C@H]1O[C@@H](n2cnc3c(N)ncnc32)[C@H](O)[C@@H]1O | inactive | inactive | 27.5 | inactive | inactive | inactive | inactive | inactive | – | – | – | –
6 | Nc1ncnc2c1ncn2[C@@H]1O[C@H](CNCCO[C@@H]2[C@H](O)[C@@H](CO)O[C@H]2n2cnc3c(N)ncnc32)[C@@H](O)[C@H]1O | 31% | 20.3% | 35.2 | inactive | inactive | inactive | inactive | inactive | – | – | – | –
7 | Nc1ncnc2c1ncn2[C@@H]1O[C@H](CN(CCCC(=O)O)CCO[C@@H]2[C@H](O)[C@@H](CO)O[C@H]2n2cnc3c(N)ncnc32)[C@@H](O)[C@H]1O | 43% | inactive | – | inactive | inactive | inactive | inactive | inactive | – | – | – | –
8 | Nc1ncnc2c1ncn2[C@@H]1O[C@H](CSCC[C@H](N)C(=O)O)[C@@H](O)[C@H]1O | – | – | – | – | – | – | – | – | – | – | 6.5 | –
9 | Nc1ncnc2c1ncn2[C@@H]1OC(CN(CCCc2ccccc2)CCO[C@@H]2[C@H](O)C(CO)O[C@H]2n2cnc3c(N)ncnc32)[C@@H](O)[C@H]1O (single isomer, unassigned) | 38.4% | 11.6% | 23.1 | inactive | inactive | inactive | inactive | inactive | 55.5 | > 500 | 4.6 | > 40
10 | COc1ccc(S(=O)(=O)N(CCO[C@@H]2[C@H](O)C(CO)O[C@H]2n2cnc3c(N)ncnc32)CC2O[C@@H](n3cnc4c(N)ncnc43)[C@H](O)[C@@H]2O)c([N+](=O)[O-])c1 (single isomer, unassigned) | 96.6% | 4.6% | 31.8 | inactive | inactive | inactive | inactive | inactive | 3.9 | > 500 | 4.6 | > 40
11 | Nc1ncnc2c1ncn2[C@@H]1OC(CN(CCO[C@@H]2[C@H](O)C(CO)O[C@H]2n2cnc3c(N)ncnc32)S(=O)(=O)c2ccc(Cl)cc2)[C@@H](O)[C@H]1O (single isomer, unassigned) | 96.2% | 19.7% | 20.2 | inactive | inactive | inactive | inactive | inactive | 1.5 | – | 4.6 | > 40
12 | Nc1ncnc2c1ncn2[C@@H]1OC(CN(CCO[C@@H]2[C@H](O)C(CO)O[C@H]2n2cnc3c(N)ncnc32)Cc2ccc(Cl)cc2)[C@@H](O)[C@H]1O (single isomer, unassigned) | 75.9% | 4.5% | 14.7 | inactive | inactive | inactive | inactive | inactive | 9.9 | – | 4.6 | > 40
13 | Nc1ncnc2c1ncn2[C@@H]1OC(CN(CCO[C@@H]2[C@H](O)C(CO)O[C@H]2n2cnc3c(N)ncnc32)Cc2ccc(Cl)c([N+](=O)[O-])c2)[C@@H](O)[C@H]1O (single isomer, unassigned) | 94% | 4.3% | – | inactive | inactive | inactive | inactive | inactive | 2.4 | – | 4.6 | > 40
14 | Nc1ncnc2c1ncn2[C@@H]1OC(CN(CCO[C@@H]2[C@H](O)C(CO)O[C@H]2n2cnc3c(N)ncnc32)S(=O)(=O)c2ccc([N+](=O)[O-])cc2)[C@@H](O)[C@H]1O (single isomer, unassigned) | 88.6% | 49.8% | 66 | inactive | inactive | inactive | inactive | inactive | 2.6 | > 500 | 4.6 | > 40
15 | COc1cc([N+](=O)[O-])ccc1S(=O)(=O)N(CCO[C@@H]1[C@H](O)C(CO)O[C@H]1n1cnc2c(N)ncnc21)CC1O[C@@H](n2cnc3c(N)ncnc32)[C@H](O)[C@@H]1O (single isomer, unassigned) | 47.6% | 5.3% | 44.2 | inactive | inactive | inactive | inactive | inactive | 70.4 | 169 | 4.6 | > 40
16 | Nc1ncnc2c1ncn2[C@@H]1OC(CN(CCO[C@@H]2[C@H](O)C(CO)O[C@H]2n2cnc3c(N)ncnc32)S(=O)(=O)c2ccc(C(F)(F)F)cc2[N+](=O)[O-])[C@@H](O)[C@H]1O (single isomer, unassigned) | 94.6% | 10.1% | 23.3 | inactive | inactive | inactive | inactive | inactive | 5.7 | 276 | 4.6 | > 40
17 | Nc1ncnc2c1ncn2[C@@H]1O[C@H](C[C@@H](N)CC[C@H](N)C(=O)O)[C@@H](O)[C@H]1O [SINEFUNGIN] | 98.3% | 99.8% | 99.8 | – | – | – | – | – | 0.36 | < 0.05 | 4.4 | –
